# Data reported in ChEMBL document CHEMBL4414651, “Discovery and Optimization of Salicylic Acid-Derived Sulfonamide Inhibitors of the WD Repeat-Containing Protein 5-MYC Protein-Protein Interaction” (J Med Chem, 2019).
# Calls of active or inactive are those of the source. The rule behind the calls is not given here.
# Experiments:
# [1] = Solubility of the compound; assay type: physicochemical
# Method in brief: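 Kinetic solubility, measured by an outside contract lab using a standard commercial assay format.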
# [2] = target: T1, WD repeat-containing protein 5 (Homo sapiens, UniProt P61964); assay: Binding affinity to N-terminal FLAG-tagged human full-length WDR5 expressed in HEK293T cells harboring human C-terminal HA-tagged c-MYC assessed as disruption of WDR5-RBBP5 protein-protein interaction at 50 uM by SDS-PAGE based immunoblot assay; assay type: cell-based
# Method in brief: (§1)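 HEK293 cells expressing FLAG-WDR5 and c-MYC-HA were kept in DMEM with 10% FBS, hygromycin B 50 μg/mL and puromycin 100 ng/mL. Lysates in Tris pH 8.0/NaCl/EDTA/1% Triton buffer were treated with compound at 50 μM or 6.25–50 μM. α-FLAG magnetic M2 beads, 2 h at 4 °C, then SDS-PAGE and α-RBBP5 immunoblot. Quantified against vehicle; at least two independent repeats.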
# [3] = target: T1, WD repeat-containing protein 5; assay: Binding affinity to N-terminal FLAG-tagged human full-length WDR5 expressed in HEK293T cells harboring human C-terminal HA-tagged c-MYC assessed as disruption of WDR5-c-MYC protein-protein interaction at 50 uM by SDS-PAGE based immunoblot assay; assay type: cell-based
# [4] = Protein binding in plasma (unknown origin) assessed as unbound fraction; assay type: ADME, cell-free
# [5] = Apparent permeability from apical to basolateral side in MDCK cells; assay type: ADME, cell-based, Canis lupus familiaris; conditions: dog
# [6] = Apparent permeability from basolateral to apical side in MDCK cells; assay type: ADME, cell-based, Canis lupus familiaris; conditions: dog
# [7] = species on record: Homo sapiens; assay: Inhibition of human MLL1/WDR5/RBBP5/ASH2L/DPY30 complex assessed as reduction in histone methyl-transferase activity using H3-peptide as substrate
# [8] = target: T1, WD repeat-containing protein 5
# [9] = target: T1, WD repeat-containing protein 5; assay: Binding affinity to WDR5 (unknown origin) assessed as inhibition of WDR5-MLL1 protein-protein interaction by TR-FRET assay
# [10] = target: T1, WD repeat-containing protein 5; assay: Binding affinity to N-terminal FLAG-tagged human full-length WDR5 expressed in HEK293T cells harboring human C-terminal HA-tagged c-MYC assessed as disruption of WDR5-c-MYC protein-protein interaction by SDS-PAGE based immunoblot assay; assay type: cell-based
# [11] = target: T1, WD repeat-containing protein 5; assay: Binding affinity to N-terminal FLAG-tagged human full-length WDR5 […] assessed as change in melting temperature at 10 uM by differential scanning fluorimetry
# Method in brief: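 Thermal shift (differential scanning fluorimetry) on WDR5, with compounds at 10 μM. Samples were run in triplicate, and ΔTm is the average melting-temperature shift read by fluorescence.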
# [12] = target: T1, WD repeat-containing protein 5; assay: Binding affinity to N-terminal FLAG-tagged human full-length WDR5 expressed in HEK293T cells harboring human C-terminal HA-tagged c-MYC assessed as disruption of WDR5-RBBP5 protein-protein interaction by SDS-PAGE based immunoblot assay; assay type: cell-based; method in brief: as §1
SMILES,solubility [1] [µM],Activity [2],Activity [3],Fu [4] [%],Papp [5] [×10⁻⁶ cm/s],Papp [6] [×10⁻⁶ cm/s],inhibition [7],Kd [8] [nM],inhibition [9],Activity [10],ΔTm [11] [°C],Activity [12]
CNC(=O)c1cc(Cl)cc(NS(=O)(=O)c2cc(Br)ccc2O)c1O,> 100,Active,Active,< 0.0004,16.7,14.1,Active,746,–,–,–,–
N#CC1(c2cc(NS(=O)(=O)c3cc(Br)cc(Cl)c3O)c(O)c(C(=O)O)c2)CCC1,> 100,Active,Active,< 0.0003,0.33,–,Active,30,inactive,Dose-dependent effect,6.68,Dose-dependent effect
CNC(=O)c1c(O)c(NS(=O)(=O)c2cc(Br)ccc2O)cc(C2CC2)c1F,> 100,–,–,< 0.0002,12.9,3.4,Active,1420,–,–,–,–
CNC(=O)c1cc(C2(C#N)CCC2)cc(NS(=O)(=O)c2cc(Br)cc(Cl)c2O)c1O,> 100,Active,Active,< 0.0006,14,–,Active,69,–,Dose-dependent effect,5.53,Dose-dependent effect
